The values that follow come from ChEMBL document CHEMBL1155982 (Bioorg Med Chem Lett, 2009).

The structures appear in SMILES notation.

What is called GI50 is the concentration that inhibits growth by half. Usually IC50 stands for the midpoint of a concentration-inhibition curve. A low value points to inhibition by little substance.

A short description of assay [1]: Intrinsic cytotoxicity against human MES-SA/Dx5 cells. In kind it is functional. The gist of the method:
(§1)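 MES-SA/DX5 (P-gp-overexpressing human sarcoma) cells seeded at 1.2 × 10⁴ cells/well and incubated 24 h at 37 °C. They were then exposed for 60 h to varying concentrations of test compound, with or without 100 nM Taxol. Survival was read by Cell Counting Kit-8, and GI₅₀/EC₅₀ were taken from the concentration series.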

Assay [2] concerns the target Cytochrome P450 3A4 (Homo sapiens, UniProt P08684). Kind of assay: Inhibition of human CYP3A4. In kind it is ADME.
A short description of assay [3]: Cytotoxicity against human MES-SA/Dx5 cells. In kind it is functional, cell-based. The gist of the method: as §1

Cytochrome P450 3A4, sequence (P08684 whole entry): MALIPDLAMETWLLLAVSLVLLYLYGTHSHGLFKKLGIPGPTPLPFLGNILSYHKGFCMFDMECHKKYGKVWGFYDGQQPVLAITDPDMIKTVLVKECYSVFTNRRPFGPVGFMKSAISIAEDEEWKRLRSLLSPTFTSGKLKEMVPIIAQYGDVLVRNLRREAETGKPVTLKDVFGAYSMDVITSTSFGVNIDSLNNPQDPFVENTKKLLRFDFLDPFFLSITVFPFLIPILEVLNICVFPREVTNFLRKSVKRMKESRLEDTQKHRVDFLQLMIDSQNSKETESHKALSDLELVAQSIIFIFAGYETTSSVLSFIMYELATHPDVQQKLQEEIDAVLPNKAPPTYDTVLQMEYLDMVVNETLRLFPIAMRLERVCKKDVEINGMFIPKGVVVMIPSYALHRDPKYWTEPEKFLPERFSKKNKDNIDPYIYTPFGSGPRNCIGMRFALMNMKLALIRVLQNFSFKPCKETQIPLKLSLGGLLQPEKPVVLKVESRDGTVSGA

On to `COc1ccc(CCN(C)CCCC(C#N)(c2ccc(OC)c(OC)c2)C(C)C)cc1OC` (stereo not given), for which the GI50 in assay [1] is more than 20 µM.
For `COC(=O)c1cccc(NC(=O)COc2ccc(C34CC5CC(CC(C(=O)N6CCN(Cc7ccc(OC)cc7)CC6)(C5)C3)C4)cc2)c1`, in assay [2], half-maximal inhibition (IC50) required 0.89 µM. This molecule came in with a 50% growth inhibitory concentration (GI50) in assay [1] of 14 µM.
For the molecule `COc1cc2c(cc1OC)CN(C(=O)C13CC4CC(C1)CC(c1ccc(OCC(=O)Nc5cccc(C#N)c5)cc1)(C4)C3)CC2`, the IC50 in assay [2] was more than 5 µM. The same molecule gave a GI50 in assay [1] of more than 20 µM.
With `COc1cc2c(cc1OC)CN(C(=O)C13CC4CC(C1)CC(c1ccc(OCC(=O)Nc5cccc(C(F)(F)F)c5)cc1)(C4)C3)CC2`, the GI50 in assay [1] turned out to be 12.1 µM.
In turn, `COC(=O)c1cccc(NC(=O)COc2ccc(C34CC5CC(CC(C(=O)N6CCN(Cc7ccc(C(F)(F)F)cc7)CC6)(C5)C3)C4)cc2)c1` registered a half-maximal inhibitory concentration (IC50) in assay [2] of 2.03 µM. Further, the GI50 in assay [1] was more than 20 µM.
Molecule `COC(=O)c1ccc(NC(=O)COc2ccc(C34CC5CC(CC(C(=O)N6CCc7cc(OC)c(OC)cc7C6)(C5)C3)C4)cc2)cc1` returned a GI50 in assay [1] of 14.3 µM.
Molecule `COC(=O)c1cccc(NC(=O)COc2ccc(C34CC5CC(CC(C(=O)N6CCN(Cc7ccc(F)cc7)CC6)(C5)C3)C4)cc2)c1` gave a GI50 in assay [1] of more than 20 µM.
In the case of `COC(=O)c1cccc(NC(=O)COc2ccc(C34CC5CC(CC(C(=O)N6CCN(Cc7cccc(OC)c7)CC6)(C5)C3)C4)cc2)c1`, 0.82 µM corresponded to half-maximal inhibition in assay [2] (IC50). The GI50 in assay [1] was 13.2 µM.
Turning to `COc1cc2c(cc1OC)CN(C(=O)C13CC4CC(C1)CC(c1ccc(OCC(=O)Nc5cccc6cccnc56)cc1)(C4)C3)CC2`, the GI50 in assay [1] is more than 20 µM.
In assay [1], `COC(=O)c1cccc(NC(=O)COc2ccc(C34CC5CC(CC(C(=O)NCCN(C)C)(C5)C3)C4)cc2)c1` showed a GI50 of more than 20 µM.
Turning to `COc1cc2c(cc1OC)CN(C(=O)C13CC4CC(C1)CC(c1ccc(OCC(=O)Nc5cccc(C(N)=O)c5)cc1)(C4)C3)CC2`, in assay [1], it took 16.3 µM to inhibit growth by half (GI50).
In assay [2], `COC(=O)c1ccccc1NC(=O)COc1ccc(C23CC4CC(CC(C(=O)N5CCc6cc(OC)c(OC)cc6C5)(C4)C2)C3)cc1` showed an IC50 of 3.79 µM. In assay [1], this molecule yielded a GI50 of more than 20 µM.
`COC(=O)c1cccc(NC(=O)COc2ccc(C34CC5CC(CC(C(=O)N6CCc7cc(OC)c(OC)cc7C6)(C5)C3)C4)cc2)c1` yielded a GI50 in assay [1] of more than 20 µM.
For the molecule `CC(=O)O[C@H]1C(=O)[C@@]2(C)[C@H]([C@H](OC(=O)c3ccccc3)[C@]3(O)C[C@H](OC(=O)[C@H](O)[C@@H](NC(=O)c4ccccc4)c4ccccc4)C(C)=C1C3(C)C)[C@]1(OC(C)=O)CO[C@@H]1C[C@@H]2O` [PACLITAXEL], halving of growth in assay [1] (GI50) required 7.54 µM. The same molecule had a half-maximal inhibitory concentration (IC50) in assay [3] of 7.54 µM.
In assay [1], `COC(=O)c1cccc(NC(=O)COc2ccc(C34CC5CC(CC(C(=O)OCc6ccccc6)(C5)C3)C4)cc2)c1` returned a concentration for 50% growth inhibition (GI50) of more than 20 µM.
For the molecule `COc1cc2c(cc1OC)CN(C(=O)C13CC4CC(C1)CC(c1ccc(OCC(=O)Nc5cccc(C(=O)NCc6ccco6)c5)cc1)(C4)C3)CC2`, in assay [1], the GI50 is more than 20 µM.
In assay [1], `COC(=O)c1cccc(NC(=O)COc2ccc(C34CC5CC(CC(C(N)=O)(C5)C3)C4)cc2)c1` yielded a concentration for 50% growth inhibition (GI50) of 14.3 µM.
On the same count and under the same terms, for `COC(=O)c1cccc(NC(=O)COc2ccc(C34CC5CC(CC(C(=O)NCc6ccc(OC)c(OC)c6)(C5)C3)C4)cc2)c1` the value was more than 20 µM.
`COC(=O)c1cccc(NC(=O)COc2ccc(C34CC5CC(CC(C(=O)Nc6ccc(C(C)(C)C)cc6)(C5)C3)C4)cc2)c1` showed a 50% growth inhibitory concentration (GI50) in assay [1] of more than 20 µM.
